Converted amounts (≈) assume the structure as drawn. The source made the active and inactive calls. The rule behind the calls is not given here.

From ChEMBL document CHEMBL1149898, “A biaryl xanthone derivative having axial chirality from Penicillium vinaceum” (J Nat Prod, 2008) come the findings set out here.

In assay [1] the test system is Saccharomyces cerevisiae. Briefly: Antifungal activity against Saccharomyces cerevisiae after 18 to 24 hrs by disk diffusion test. Type of assay: functional, organism-based. In a few lines: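 Diluted yeast inoculum was spread on 90 mm agar plates supplemented with 2% glucose and dried for 5–15 min. Disks loaded with 10, 50, 100 and 200 µg of compound were placed on top. Plates were incubated 18–24 h at 28 °C, then inhibition zone diameters were measured.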
Background: In agar diffusion tests the substance spreads into inoculated agar from a disc or well.

In assay [2] the test system is Agrobacterium tumefaciens. Briefly: Antitumor activity against Agrobacterium tumefaciens-induced 10 ppm crown gall tumor in potato tubers at […] after 21 days by crown gall tumor potato disk test. It counts as functional. In a few lines:
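Potato tubers were surface-sterilized in 1% NaOCl for 20 min and cut into 5 mm disks, 10 per 2% agar plate. A 48 h Agrobacterium tumefaciens culture, mixed with compound in DMSO at 10 or 100 µg/mL, was applied to each disk. Plates were kept at 28 °C for 21 days. Tumors per disk were counted; % inhibition = 100 − (mean tumors sample/mean control)×100.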

Assay [3] concerns Paracentrotus lividus. Briefly: Inhibition of sea urchin egg fertilization by sea urchin sperm assessed as inhibition of divided eggs by light microscopy. It counts as functional, organism-based. In a few lines: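 Eggs were rinsed, filtered and diluted in artificial seawater to 2000 eggs/mL. "Dry" sperm was diluted 1:50 in ASW, and 10 µL was added per 1 mL eggs at 20 °C. Compounds were in DMSO at 50 µg/mL, with DMSO-only controls. Eggs were cultured at room temperature with gentle agitation, and percent divided eggs was scored by light microscopy 30 min post-fertilization.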

The subject of assay [4] is Bacillus subtilis. Put plainly: Antibacterial activity against Bacillus subtilis by disk diffusion test. It counts as functional, organism-based. In a few lines: (§1)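 Bacterial suspensions were grown 2–5 h to a suitable OD, diluted with water and swabbed evenly over agar. After the inoculum dried, disks carrying 10, 50, 100 and 200 µg of compound were applied. Plates were incubated overnight, and zone diameters around the disks were measured.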

Assay [5] concerns Staphylococcus aureus. Briefly: Antibacterial activity against Staphylococcus aureus by disk diffusion test. Type of assay: functional, organism-based. In a few lines: as §1
Assay [6] relates to Escherichia coli. Put plainly: Antibacterial activity against Escherichia coli by disk diffusion test. It counts as functional, organism-based. In a few lines: as §1

One may read the IC50 as the concentration that gives 50% inhibition. Turning to `CC(=O)c1cc2c(=O)c3c(C(=O)O)c(O)c(O)cc3oc2c(C(C)=O)c1-c1coc2cc(O)c(O)c(C(=O)O)c2c1=O` [VINAXANTHONE], the outcome in assay [1], in assay [4], in assay [5] and in assay [6] was inactive. Moreover, in assay [2], the “inhibition (INH)” value is 67%. Further, in assay [3], the concentration for half-maximal inhibition (IC50) was determined as 0.12 µg/mL (≈ 0.208 µM).
Take `CC(=O)c1cc2c(=O)c3c(C(=O)O)c(O)c(O)cc3oc2c(C(C)=O)c1C1COc2cc(O)c(O)c(C(=O)O)c2C1=O` (stereo not drawn): the result in assay [1], in assay [4], in assay [5] and in assay [6] was inactive. Further, the “inhibition (INH)” value in assay [2] came out at 12%. In addition, the IC50 in assay [3] came to 0.71 µg/mL (≈ 1.23 µM).
Regarding `COc1oc2cc(O)c(O)c(C(=O)O)c2c(=O)c1-c1c(C(C)=O)cc2c(=O)c3c(C(=O)O)c(O)c(O)cc3oc2c1C(C)=O`, the result in assay [1], in assay [4], in assay [5] and in assay [6] was inactive. In addition, the “inhibition (INH)” value in assay [2] came to 72%. In assay [3], the half-inhibitory concentration (IC50) came to 0.05 µg/mL (≈ 0.0824 µM).
